# Screens from PubChem.
# Compounds with a hit are over-represented: about 2.3% of the library has one in this group of screens.
# RBBP9 inh = human RBBP9 inhibitors, primary screen, biochemical, fluorescence polarization, FP-Rh probe, HTS; Serine hydrolase RBBP9 (Homo sapiens), O75884; inhibition, % at 7.94 µM; AID 1515, 2009; actives 0.2% (n = 220,000); recombinant RBBP9;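 active = inhibition above the campaign mean of all tested compounds plus 3 SD, cut at about 14% in these data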;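 also: plate controls were DMSO wells with RBBP9 for no effect and wells lacking RBBP9 protein for full effect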
#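 system = RBBP9 protein | input = RBBP9 at 2.5 µM in dispensed solution, before mixing | measured by = fluorescence polarization (mP), excitation 525 nm, emission 598 nm | incubation = enzyme-compound preincubation 30 min, then probe labeling 45 min, 25 °C | buffer or medium = Tris-NaCl-Pluronic buffer, pH 8.0 | compound = single dose 7.94 µM | also added = FP-Rh probe, 375 nM dispensing solution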
# PAD4 inh = human PAD4 inhibitors, primary screen, biochemical, fluorescence polarization, 1536-well format | Protein-arginine deiminase type-4 (Homo sapiens), Q9UM07 | recombinant PAD4, RCA probe fluorescence polarization | inhibition, % at 6.36 µM | actives 0.41% (n = 330,000);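 active = percent inhibition above a cutoff equal to the mean of all tested compounds plus 3 SD, cut at about 15% in these data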;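 also: 0% = PAD4 with RCA probe and DMSO and 100% = probe without PAD4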
# Fam108B counter = mouse Fam108B serine hydrolase inhibitors, primary screen, counter-screen for RBBP9 inhibitor project, biochemical, fluorescence polarization | inhibition, % at 9.51 µM | recombinant Fam108B, FP-Rh probe fluorescence polarization | actives 0.33% (n = 300,000);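 active = inhibition above the screen mean inhibition plus 3 SD, computed separately per campaign, cut at about 18% in these data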;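 also: inhibitors lower polarization as less probe binds the enzyme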
# GSTO1 inh = inhibitors of recombinant GSTO1, primary screen, counter-screen for RBBP9 inhibitor project, biochemical, fluorescence polarization; actives 1.1% (n = 300,000); inhibition, % at 5.96 µM; activity-based probe fluorescence polarization; Glutathione S-transferase omega-1 (Homo sapiens), P78417;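 active = inhibition above the campaign mean inhibition plus 3 SD, cut at about 35% in these data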;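 also: 0% = GSTO1-1 with DMSO and 100% = wells lacking GSTO1-1 enzyme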
# PRMT1 inh = PRMT1 methyltransferase inhibitors, primary screen, biochemical, fluorescence polarization. Protein arginine N-methyltransferase 1 (Homo sapiens), Q99873. recombinant PRMT1, activity-based probe fluorescence polarization. inhibition, % at 2.79 µM. actives 1.3% (n = 370,000). AID 652257, 2013;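 active = inhibition above about 21% made by adding two undisclosed values, limit read from the data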
# Target sequence (Q99873 whole entry, looked up): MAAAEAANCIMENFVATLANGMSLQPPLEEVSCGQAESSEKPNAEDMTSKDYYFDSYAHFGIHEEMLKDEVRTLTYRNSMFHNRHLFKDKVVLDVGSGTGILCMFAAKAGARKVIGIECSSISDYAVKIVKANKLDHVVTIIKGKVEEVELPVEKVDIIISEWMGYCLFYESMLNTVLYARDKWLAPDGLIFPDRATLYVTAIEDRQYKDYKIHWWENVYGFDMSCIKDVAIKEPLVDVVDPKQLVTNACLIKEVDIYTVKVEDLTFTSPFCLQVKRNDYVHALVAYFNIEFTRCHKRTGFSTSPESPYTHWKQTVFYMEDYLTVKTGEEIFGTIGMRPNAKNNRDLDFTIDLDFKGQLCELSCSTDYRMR
# PME-1 primary = PME-1 inhibitors via competitive probe labeling, primary screen, biochemical, fluorescence polarization, FP-Rh probe, HTS | recombinant PME-1 | inhibition, % at 5.9 µM | actives 0.53% (n = 320,000) | AID 2130, 2009;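 active = inhibition above the campaign mean of all compounds plus 3 SD, cut at about 26% in these data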;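 also: competitive labeling of PME-1 active site by serine hydrolase directed probe; 0% = PME-1 with DMSO and 100% = wells lacking PME-1 enzyme; inhibitors block probe labeling so polarization falls and inhibition rises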
# GSTO1 inh conf = GSTO1 inhibitor hit confirmation, counter-screen for RBBP9 inhibitor project, biochemical, fluorescence polarization, triplicate; shares compounds with GSTO1 inh; recombinant GSTO1, probe fluorescence polarization; inhibition, % at 5.96 µM; actives 54% (n = 2,400);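 active = inhibition above the primary screen's cutoff, its mean inhibition plus 3 SD, cut at about 35% in these data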;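 also: loss of polarization as inhibitors block binding of rhodamine sulfonate ester activity probe; 0% = GSTO1 with DMSO and 100% = wells lacking GSTO1 enzyme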
# PAD4 FP conf = human PAD4 inhibitors, confirmation, biochemical, fluorescence polarization; shares compounds with PAD4 inh; recombinant PAD4, RCA probe fluorescence polarization; inhibition, % at 6.36 µM; actives 28% (n = 1,200);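 active = mean inhibition across replicates above the hit cutoff set by the earlier primary screen, cut at about 15% in these data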;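 also: inhibitors block active-site labeling by the probe so polarization falls; 0% = PAD4 with probe and DMSO and 100% = probe without PAD4 enzyme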
# Starred values were filed as active, the others as inactive; · = no result given.
SMILES,RBBP9 inh,PAD4 inh,Fam108B counter,GSTO1 inh,PRMT1 inh,PME-1 primary,GSTO1 inh conf,PAD4 FP conf
CN(C)C(=O)NC1c2ccccc2-c2ccccc21,·,7,6,0,-4,3,·,·
O=C(Nc1ccccc1)N1CCN(c2ccc(F)cc2)CC1,-12,4,2,6,0,-8,·,·
CCCC1=Nc2cc(C(=O)NCCCN3CCN(C)CC3)ccc2Sc2ccccc21,·,1,-4,0,-1,-6,·,·
O=C(NCCNc1ccc([N+](=O)[O-])cc1)c1cc(F)c(F)cc1Cl,·,3,-3,5,3,0,·,·
CC1=NN(c2ccccc2)C(=O)/C1=C/c1cccc(C)c1,·,56*,3,59*,-2,-1,12,1
N#Cc1sc2nc(-c3ccccc3)cc(-c3ccco3)c2c1N,-5,46*,11,66*,3,16,78*,116*
CN(C)c1ccc(NC2=C(Cl)C(=O)c3ccccc3C2=O)cc1,3,28*,9,94*,10,14,89*,16*
Cc1[nH][nH]c(=O)c1C(c1c(C)[nH][nH]c1=O)c1cn(Cc2cccc3ccccc23)c2ccccc12,-4,31*,10,55*,5,16,41*,25*
O=C1C=C(Nc2cccc3cccnc23)c2ccccc2C1=O,·,34*,9,77*,9,10,58*,54*
COC(=O)CCC(=O)OC1(C)C(=O)C=C2C=C(C3CC3)N(CCCOC(C)C)C=C2C1=O (stereo not drawn),·,30*,8,59*,·,4,15,-7
CCN1CCSc2ccc(C(=O)NCc3cccc(Br)c3)cc21,·,2,9,-5,2,4,·,·
Cc1nc(C(F)(F)F)c(C(=O)N=CN(C)C)s1,-1,-6,3,-7,0,-4,·,·
CC(c1ccncn1)N(C)Cc1nc(-c2ccc(C(F)(F)F)cc2)no1 (stereo not drawn),1,-1,-1,-3,1,-11,·,·
COc1ccc(/C=C2/C(=O)N(c3ccccc3)N=C2C)cc1,·,57*,5,47*,·,-1,11,3
CC(=O)Oc1ccc(/C=C2/C(=O)N(c3ccccc3)N=C2C)cc1,·,54*,7,52*,12,3,14,0
O=c1[nH]c(Nc2ccc(F)cc2)cc2ccccc12,1,43*,11,67*,13,11,44*,17*
COc1ccc(C(=O)c2coc3c2C(=O)C(=O)c2ccccc2-3)cc1,2,-11,6,24,2,14,·,·
Cc1sc2nc(CN(C(=O)NC3CCCCC3)C3CCCC3)[nH]c(=O)c2c1C,-6,3,2,2,-1,-2,·,·
CCCCn1c(NS(=O)(=O)c2ccc(C)cc2)c(S(=O)(=O)c2ccccc2)c2nc3ccccc3nc21,0,36*,1,78*,-3,5,71*,-7
Cc1ccccc1C(=O)NC(NCC1CCCO1)C(Cl)(Cl)Cl (stereo not drawn),-2,-4,-1,3,-3,-3,·,·
Cn1[nH]c(CSc2ccc(Cl)cc2)cc1=O,8,38*,0,59*,3,-4,14,6
Cc1ccc2c(c1)-c1c(cnn1CC(=O)NCCc1cccc(F)c1)CO2,·,·,·,·,1,·,·,·
Cc1ccc(C2C(C#N)=C(N)Oc3n[nH]c(-c4cccs4)c32)cc1 (stereo not drawn),-8,41*,1,40*,-1,-2,8,-12
COc1ccc(N(/N=C2\Sc3ccccc3C2=O)C(C)=O)cc1,-7,·,·,·,2,·,·,·
